The species named for data set [1] is Cavia porcellus. The experiment in a line: Inotropic effect in electrically driven left atrium from reserpine-treated guinea pig at the concentration of 10 e-3 M. Format: functional, Cardiac atrium. The method, boiled down:
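Atria from reserpine-pretreated guinea pigs (2 mg/kg ip, 48 and 24 h), tyramine-unresponsive only. Left atrium loaded 0.5 g, paced at 1.5 Hz with 3-ms square pulses at 10–20% above threshold. Equilibrated 90 min. Agents added cumulatively, 5 min per concentration. Isometric developed tension expressed as % increase over control.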

The species named for data set [2] is Cavia porcellus. The experiment in a line: Effect on contractile force of spontaneously beating atria from reserpine treated guinea pigs at the concentration of 2 x 10 e-3 M. Format: functional.
For data set [3], the species on record is Cavia porcellus. The experiment in a line: Effect on frequency rate of spontaneously beating atria from reserpine treated guinea pigs at the concentration of 10 e-3 M. The format is functional.
Data set [4] is filed under the species Cavia porcellus. Nature of the data set: Inotropic response in electrically driven left atrium from reserpine-treated guinea pig with ADA (2 units/ml) at the concentration of 10 e-5 M. Format: functional, Cardiac atrium. The method, boiled down: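 Reserpinized guinea pigs (2 mg/kg ip, 48 and 24 h before death), tyramine-unresponsive atria. Electrically driven left atrium (1.5 Hz, 3-ms pulses, 0.5 g load) preincubated 20 min with adenosine deaminase after 90 min equilibration. Agents added cumulatively, 5 min per concentration. Developed tension recorded isometrically, % increase over control or % inhibition; six assays from six experiments, Student's t test.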

Data set [5] is filed under the species Cavia porcellus. The experiment in a line: Effect on contractile force of spontaneously beating atria from reserpine treated guinea pigs at the concentration of 10 e-5 M. The format is functional.
Data set [6] is filed under the species Cavia porcellus. The experiment in a line: Inotropic response in electrically driven left atrium from reserpine-treated guinea pig with 8-phenyl theophylline (10 e-5)at the concentration of 5 x 10 e-4 M. The format is functional, Cardiac atrium. The method, boiled down:
(§1)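 Guinea pigs pretreated with reserpine 2 mg/kg ip at 48 and 24 h before sacrifice; atria unresponsive to tyramine 2 μg/mL used. Left atrium paced at 1.5 Hz (3-ms square pulses, 10–20% above threshold, 0.5 g load). 8-Phenyltheophylline 10 μM preincubated 20 min after 90 min equilibration, then agents added cumulatively, 5 min each. Isometric developed tension as % over control; six assays from six experiments.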

The species entered for data set [7] is Cavia porcellus. The experiment in a line: Inotropic response in electrically driven left atrium from reserpine-treated guinea pig with 8-phenyl theophylline (10 e-5)at the concentration of 5 x 10 e-5 M. Format: functional, Cardiac atrium. The method, boiled down: as §1
The species entered for data set [8] is Cavia porcellus. Nature of the data set: Inotropic response in electrically driven left atrium from reserpine-treated guinea pig without VER at the concentration of 10 e-5 M. Format: functional, Cardiac atrium. The essentials:
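Control arm without verapamil: left atrium from reserpinized guinea pigs (2 mg/kg ip, 48 and 24 h before), tyramine-unresponsive, paced at 1.5 Hz (3-ms pulses). Agents added cumulatively after 90 min equilibration, recorded 5 min each. Isometric developed tension as % increase over control; seven assays from seven experiments.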

Data set [9] is filed under the species Cavia porcellus. Nature of the data set: Inotropic response in electrically driven left atrium from reserpine-treated guinea pig with 8-phenyl theophylline (10 e-5)at the concentration of 2 x 10 e-3 M. Format: functional, Cardiac atrium. The method, boiled down:
as §1

Data set [10] is filed under the species Cavia porcellus. The experiment in a line: Inotropic response in electrically driven left atrium from reserpine-treated guinea pig without ADA at the concentration of 2 x 10 e-3 M. Format: functional, Cardiac atrium. The essentials:
(§2)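 Control arm: electrically driven left atrium (1.5 Hz, 3-ms pulses, 0.5 g load) from guinea pigs given reserpine 2 mg/kg ip at 48 and 24 h, tyramine-unresponsive; no adenosine deaminase. Cumulative additions after 90 min equilibration, 5 min per concentration. Isometric developed tension, % over control; six assays from six experiments.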

The species entered for data set [11] is Cavia porcellus. The experiment in a line: Inotropic response in electrically driven left atrium from reserpine-treated guinea pig without ADA at the concentration of 5 x 10 e-4 M. Format: functional, Cardiac atrium. The essentials:
as §2

The species entered for data set [12] is Cavia porcellus. The experiment in a line: Inotropic response in electrically driven left atrium from reserpine-treated guinea pig with 8-phenyl theophylline (10 e-5)at the concentration of 10 e-4 M. Format: functional, Cardiac atrium. The essentials: as §1
Data set [13] is filed under the species Cavia porcellus. Nature of the data set: Inotropic response in electrically driven left atrium from reserpine-treated guinea pig with 8-phenyl theophylline (10 e-5)at the concentration of 10 e-3 M. Format: functional, Cardiac atrium. The essentials: as §1
The species named for data set [14] is Cavia porcellus. Nature of the data set: Inotropic response in electrically driven left atrium from reserpine-treated guinea pig with 8-phenyl theophylline (10 e-5) at the concentration of 10 e-5 M. Format: functional, Cardiac atrium. The method, boiled down: as §1
The species named for data set [15] is Cavia porcellus. The experiment in a line: Inotropic effect in electrically driven left atrium from reserpine-treated guinea pig without 8-phenyl theophylline at the concentration of 10 e-5 M. The format is functional, Cardiac atrium. The essentials: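 Paced left atrium from reserpine-pretreated, tyramine-unresponsive guinea pigs (0.5 g load, 1.5 Hz, 3-ms pulses). Cumulative additions of agent, 5 min each, with no 8-phenyltheophylline present. Developed tension as % increase over control. Mean ± SEM of six assays from six experiments; Student's t test against the 8-phenyltheophylline-treated preparations.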

For data set [16], the species on record is Cavia porcellus. Nature of the data set: Inotropic response in electrically driven left atrium from reserpine-treated guinea pig without ADA at the concentration of 10 e-5 M. The format is functional, Cardiac atrium. The method, boiled down: as §2
Data set [17] in a line: Logarithm of the sum of contributions of each atom to the total lipophilicity of the molecule. The format is physicochemical. The settings on record: octanol/water.
For data set [18], the species on record is Cavia porcellus. Nature of the data set: Inotropic response in electrically driven left atrium from reserpine-treated guinea pig with VER (10 e-7) at the concentration of 5 x10 e-5 M. The format is functional, Cardiac atrium. The essentials:
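Left atrium from reserpine-treated guinea pigs (2 mg/kg ip, 48 and 24 h prior; tyramine 2 μg/mL check), paced at 1.5 Hz with 3-ms pulses. Verapamil 0.1 μM added 10 min before cumulative agent additions (5 min each), after 90 min equilibration. Isometric developed tension as % increase over control; seven assays from seven experiments.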

For data set [19], the species on record is Cavia porcellus. The experiment in a line: Inotropic response in electrically driven left atrium from reserpine-treated guinea pig with 8-pH (10 e-5)at the concentration of 10 e-5 M. The format is functional, Cardiac atrium. The method, boiled down: as §1
Data set [20] is filed under the species Cavia porcellus. The experiment in a line: Inotropic response in electrically driven left atrium from reserpine-treated guinea pig with ADA (2 units/ml) at the concentration of 10 e-5 M (% inhibition of contractile response) (p<0.001). The format is functional, Cardiac atrium.
The species entered for data set [21] is Cavia porcellus. Nature of the data set: Inotropic response in electrically driven left atrium from reserpine-treated guinea pig with 8-pH (10 e-5)at the concentration of 5 x 10 e-4 M. The format is functional, Cardiac atrium. The method, boiled down:
as §1

The species entered for data set [22] is Cavia porcellus. The experiment in a line: Inotropic response in electrically driven left atrium from reserpine-treated guinea pig with 8-pH (10 e-5)at the concentration of 5 x 10 e-5 M. Format: functional, Cardiac atrium. The method, boiled down:
as §1

The species named for data set [23] is Cavia porcellus. The experiment in a line: Inotropic response in electrically driven left atrium from reserpine-treated guinea pig with 8-pH (10 e-5)at the concentration of 2 x 10 e-3 M. Format: functional, Cardiac atrium. The essentials: as §1
The species named for data set [24] is Cavia porcellus. Nature of the data set: Inotropic response in electrically driven left atrium from reserpine-treated guinea pig with 8-pH (10 e-5)at the concentration of 10 e-4 M. Format: functional, Cardiac atrium. The essentials: as §1
The species entered for data set [25] is Cavia porcellus. The experiment in a line: Inotropic response in electrically driven left atrium from reserpine-treated guinea pig with 8-pH (10 e-5)at the concentration of 10 e-3 M. The format is functional, Cardiac atrium. The essentials:
as §1

The structures appear in SMILES notation.

What is called logP is the decadic logarithm of the partition coefficient of the neutral form, usually between octanol and water. A lower logP goes with lower lipophilicity.

Regarding `CC1CC(=O)c2ccc(O)nc2C1` (stereo not given), the Increase in the data set filed under Cavia porcellus [1] was 48.86%; in the data set listed under Cavia porcellus [2], 80.98%; in the data set listed under Cavia porcellus [3], 19.68%; in the data set filed under Cavia porcellus [4], 2.48%; in the data set filed under Cavia porcellus [5] it was 4.28%; in the data set filed under Cavia porcellus [6] it was 15.18%. The Increase in the data set listed under Cavia porcellus [7] stood at 3.95%; in the data set listed under Cavia porcellus [8], 5.76%; in the data set filed under Cavia porcellus [9], 52.56%; in the data set filed under Cavia porcellus [10] it was 67.12%; in the data set filed under Cavia porcellus [11] it was 36.16%; in the data set listed under Cavia porcellus [12] it was 8.67%. In addition, the Increase is on record as 25.45% in the data set filed under Cavia porcellus [13]; 0.29% in the data set filed under Cavia porcellus [14]; 4.64% in the data set filed under Cavia porcellus [15]; 15.78% in the data set filed under Cavia porcellus [16]; 2.45% in the data set listed under Cavia porcellus [18]. In [17], this compound came in with a logP of 0.45.
Regarding `CC(=O)c1cc(C#N)c(O)nc1C`, the Increase is listed as 58.73% in the data set listed under Cavia porcellus [1]; 64.11% in the data set filed under Cavia porcellus [2]; 21.93% in the data set filed under Cavia porcellus [3]; 7.75% in the data set listed under Cavia porcellus [19]; 13.9% in the data set filed under Cavia porcellus [5]; 18.83% in the data set listed under Cavia porcellus [8]. The Increase in the data set filed under Cavia porcellus [20] was 3.42%; in the data set listed under Cavia porcellus [10] it was 84.6%; in the data set filed under Cavia porcellus [21], 40.37%; in the data set listed under Cavia porcellus [22] it was 11.59%; in the data set filed under Cavia porcellus [23], 58.97%; in the data set listed under Cavia porcellus [24], 23.03%. The Increase in the data set listed under Cavia porcellus [25] is 50.44%; in the data set listed under Cavia porcellus [15] it was 12.62%; in the data set filed under Cavia porcellus [16] it was 5.26%; in the data set listed under Cavia porcellus [18], 19.5%. This compound also came in with a logP in data set [17] of -0.1.

The record behind these values is ChEMBL document CHEMBL1126775, “A pharmacological, crystallographic, and quantum chemical study of new inotropic agents” (J Med Chem, 1993).
